From ChEMBL document CHEMBL3108666, “Cytotoxic and protein kinase inhibiting nakijiquinones and nakijiquinols from the sponge Dactylospongia metachromia” (J Nat Prod, 2014)
Calls of active or inactive are those of the source. The rule behind the calls is not given here.

What was measured:
[1] = target: T1, Vascular endothelial growth factor receptor 2 (Homo sapiens, UniProt P35968); experiment: Inhibition of recombinant VEGFR2 (unknown origin) using poly(Glu,Tyr)4:1 as substrate assessed as incorporation of [gamma-33P]-ATP into substrate at 10 uM by radiometric assay
Outline: (§1)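 Radiometric 33PanQinase format: recombinant kinase incubated with [γ-33P]ATP plus unlabeled ATP and kinase substrate; substrate-incorporated label measured by FlashPlate counting; compounds screened at 10 μM each across a 16-kinase panel.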

Focal adhesion kinase 1 [2] = target: T2, Focal adhesion kinase 1 (Homo sapiens, UniProt Q05397); experiment: Inhibition of recombinant FAK (unknown origin) assessed as incorporation of [gamma-33P]-ATP into substrate at 10 uM by radiometric assay; outline: as §1
Target sequence in this assay (Q05397 2-1052 limits assumed): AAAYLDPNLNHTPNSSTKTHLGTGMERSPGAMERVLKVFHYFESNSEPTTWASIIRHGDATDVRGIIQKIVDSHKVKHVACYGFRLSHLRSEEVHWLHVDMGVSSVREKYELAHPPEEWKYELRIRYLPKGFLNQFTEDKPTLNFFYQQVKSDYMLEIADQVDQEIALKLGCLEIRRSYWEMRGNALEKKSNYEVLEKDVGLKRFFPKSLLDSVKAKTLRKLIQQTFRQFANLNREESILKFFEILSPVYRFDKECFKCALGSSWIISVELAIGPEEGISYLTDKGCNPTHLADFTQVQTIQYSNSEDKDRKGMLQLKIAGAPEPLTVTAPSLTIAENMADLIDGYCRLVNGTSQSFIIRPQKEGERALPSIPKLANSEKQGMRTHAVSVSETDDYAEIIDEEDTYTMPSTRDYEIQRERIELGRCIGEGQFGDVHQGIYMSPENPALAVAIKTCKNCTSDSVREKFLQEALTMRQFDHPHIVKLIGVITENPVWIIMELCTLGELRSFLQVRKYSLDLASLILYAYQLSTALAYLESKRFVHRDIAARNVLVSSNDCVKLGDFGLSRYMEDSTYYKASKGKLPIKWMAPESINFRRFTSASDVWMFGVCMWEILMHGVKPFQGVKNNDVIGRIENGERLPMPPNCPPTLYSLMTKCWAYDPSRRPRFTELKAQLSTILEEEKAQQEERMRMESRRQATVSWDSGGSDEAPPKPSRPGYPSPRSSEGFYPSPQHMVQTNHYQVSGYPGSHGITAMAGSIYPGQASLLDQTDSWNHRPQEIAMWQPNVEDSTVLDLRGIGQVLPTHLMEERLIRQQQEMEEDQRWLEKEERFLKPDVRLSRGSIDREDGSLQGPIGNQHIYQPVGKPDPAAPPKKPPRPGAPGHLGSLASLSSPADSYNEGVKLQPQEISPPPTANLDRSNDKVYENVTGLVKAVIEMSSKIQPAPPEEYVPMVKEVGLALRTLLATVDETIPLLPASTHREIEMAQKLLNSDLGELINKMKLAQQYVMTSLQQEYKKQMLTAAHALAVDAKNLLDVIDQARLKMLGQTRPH

[3] = target: T3, ALK tyrosine kinase receptor (Homo sapiens, UniProt Q9UM73); experiment: Inhibition of recombinant ALK (unknown origin) assessed as incorporation of [gamma-33P]-ATP into substrate at 10 uM by radiometric assay; outline: as §1
[4] = target: T4, Insulin-like growth factor 1 receptor (Homo sapiens, UniProt P08069); experiment: Inhibition of recombinant IGF1R (unknown origin) using Poly (Glu,Tyr) 4:1 as substrate assessed as incorporation of [gamma-33P]-ATP into substrate at 10 uM by radiometric assay; outline: as §1
[5] = target: T5, Proto-oncogene tyrosine-protein kinase Src (Homo sapiens, UniProt P12931); experiment: Inhibition of recombinant SRC (unknown origin) using casein as substrate assessed as incorporation of [gamma-33P]-ATP into substrate at 10 uM by radiometric assay; outline: as §1
T5 sequence (P12931 2-536 limits assumed): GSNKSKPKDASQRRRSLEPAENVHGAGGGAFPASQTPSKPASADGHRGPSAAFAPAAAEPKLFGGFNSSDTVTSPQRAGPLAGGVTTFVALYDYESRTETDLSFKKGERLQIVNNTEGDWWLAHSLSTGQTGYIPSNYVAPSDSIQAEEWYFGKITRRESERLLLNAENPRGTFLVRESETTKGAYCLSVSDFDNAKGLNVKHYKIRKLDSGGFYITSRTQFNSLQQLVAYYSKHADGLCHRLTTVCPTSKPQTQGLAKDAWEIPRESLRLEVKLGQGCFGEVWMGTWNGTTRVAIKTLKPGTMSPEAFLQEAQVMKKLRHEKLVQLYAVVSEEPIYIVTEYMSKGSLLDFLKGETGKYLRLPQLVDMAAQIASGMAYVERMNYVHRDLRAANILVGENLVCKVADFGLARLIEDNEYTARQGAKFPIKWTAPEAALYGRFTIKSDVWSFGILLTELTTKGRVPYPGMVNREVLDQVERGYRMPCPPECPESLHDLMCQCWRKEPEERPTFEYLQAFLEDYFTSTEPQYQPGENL

L5178Y = experiment: Cytotoxicity against mouse L5178Y cells assessed as growth inhibition by MTT assay; format: functional, cell-based
Outline: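 L5178Y mouse lymphoma cells; MTT microculture tetrazolium read-out, compared with untreated controls; media with 0.1% EGMME-DMSO as negative control; three independent experiments, each in triplicate.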

[6] = target: Serine/threonine-protein kinase N1 (Homo sapiens, UniProt Q16512); experiment: Inhibition of recombinant PRK1 (unknown origin) using casein as substrate assessed as incorporation of [gamma-33P]-ATP into substrate by radiometric assay; outline: as §1
[7] = target: T6, Serine/threonine-protein kinase Nek2 (Homo sapiens, UniProt P51955); experiment: Inhibition of recombinant NEK2 (unknown origin) assessed as incorporation of [gamma-33P]-ATP into substrate by radiometric assay
T6 sequence (P51955 whole entry): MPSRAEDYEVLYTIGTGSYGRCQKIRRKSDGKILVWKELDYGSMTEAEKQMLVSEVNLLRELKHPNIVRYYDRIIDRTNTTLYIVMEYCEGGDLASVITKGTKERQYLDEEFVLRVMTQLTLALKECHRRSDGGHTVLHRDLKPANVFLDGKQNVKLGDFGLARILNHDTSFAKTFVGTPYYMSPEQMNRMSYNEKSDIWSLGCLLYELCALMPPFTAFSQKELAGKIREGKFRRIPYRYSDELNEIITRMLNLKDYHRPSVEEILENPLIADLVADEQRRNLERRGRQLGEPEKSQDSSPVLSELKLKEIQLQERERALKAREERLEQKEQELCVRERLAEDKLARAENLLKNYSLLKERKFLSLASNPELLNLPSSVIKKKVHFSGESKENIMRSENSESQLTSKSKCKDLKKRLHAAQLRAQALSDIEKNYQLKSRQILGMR

[8] = target: T7, Tyrosine-protein kinase receptor UFO (Homo sapiens, UniProt P30530); experiment: Inhibition of recombinant AXL (unknown origin) assessed as incorporation of [gamma-33P]-ATP into substrate by radiometric assay
T7 sequence (P30530 whole entry): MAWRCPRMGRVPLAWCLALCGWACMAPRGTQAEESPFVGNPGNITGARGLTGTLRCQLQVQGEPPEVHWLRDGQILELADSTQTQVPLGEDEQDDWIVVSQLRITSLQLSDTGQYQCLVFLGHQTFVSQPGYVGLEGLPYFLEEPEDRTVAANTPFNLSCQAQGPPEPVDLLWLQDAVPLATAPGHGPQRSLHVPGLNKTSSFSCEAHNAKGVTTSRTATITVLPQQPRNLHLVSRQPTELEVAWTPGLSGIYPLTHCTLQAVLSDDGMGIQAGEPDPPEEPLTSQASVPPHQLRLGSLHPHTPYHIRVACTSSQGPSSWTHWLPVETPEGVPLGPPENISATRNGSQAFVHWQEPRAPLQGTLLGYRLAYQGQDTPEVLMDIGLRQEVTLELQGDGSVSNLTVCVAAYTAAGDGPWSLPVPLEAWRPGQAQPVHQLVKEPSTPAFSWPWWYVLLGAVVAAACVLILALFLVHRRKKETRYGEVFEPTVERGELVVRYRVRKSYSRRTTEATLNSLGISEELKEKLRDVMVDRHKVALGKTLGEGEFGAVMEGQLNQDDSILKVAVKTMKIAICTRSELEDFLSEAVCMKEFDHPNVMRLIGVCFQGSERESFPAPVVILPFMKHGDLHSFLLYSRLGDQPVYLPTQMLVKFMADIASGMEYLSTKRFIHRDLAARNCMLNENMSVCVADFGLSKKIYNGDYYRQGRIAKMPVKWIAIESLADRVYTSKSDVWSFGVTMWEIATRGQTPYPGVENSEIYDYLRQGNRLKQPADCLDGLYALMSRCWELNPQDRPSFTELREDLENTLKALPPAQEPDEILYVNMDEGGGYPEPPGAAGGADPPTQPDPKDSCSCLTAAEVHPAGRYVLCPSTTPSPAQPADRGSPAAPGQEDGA

[9] = target: T3, ALK tyrosine kinase receptor; experiment: Inhibition of recombinant ALK (unknown origin) assessed as incorporation of [gamma-33P]-ATP into substrate by radiometric assay
Target sequence in this assay (Q9UM73 whole entry): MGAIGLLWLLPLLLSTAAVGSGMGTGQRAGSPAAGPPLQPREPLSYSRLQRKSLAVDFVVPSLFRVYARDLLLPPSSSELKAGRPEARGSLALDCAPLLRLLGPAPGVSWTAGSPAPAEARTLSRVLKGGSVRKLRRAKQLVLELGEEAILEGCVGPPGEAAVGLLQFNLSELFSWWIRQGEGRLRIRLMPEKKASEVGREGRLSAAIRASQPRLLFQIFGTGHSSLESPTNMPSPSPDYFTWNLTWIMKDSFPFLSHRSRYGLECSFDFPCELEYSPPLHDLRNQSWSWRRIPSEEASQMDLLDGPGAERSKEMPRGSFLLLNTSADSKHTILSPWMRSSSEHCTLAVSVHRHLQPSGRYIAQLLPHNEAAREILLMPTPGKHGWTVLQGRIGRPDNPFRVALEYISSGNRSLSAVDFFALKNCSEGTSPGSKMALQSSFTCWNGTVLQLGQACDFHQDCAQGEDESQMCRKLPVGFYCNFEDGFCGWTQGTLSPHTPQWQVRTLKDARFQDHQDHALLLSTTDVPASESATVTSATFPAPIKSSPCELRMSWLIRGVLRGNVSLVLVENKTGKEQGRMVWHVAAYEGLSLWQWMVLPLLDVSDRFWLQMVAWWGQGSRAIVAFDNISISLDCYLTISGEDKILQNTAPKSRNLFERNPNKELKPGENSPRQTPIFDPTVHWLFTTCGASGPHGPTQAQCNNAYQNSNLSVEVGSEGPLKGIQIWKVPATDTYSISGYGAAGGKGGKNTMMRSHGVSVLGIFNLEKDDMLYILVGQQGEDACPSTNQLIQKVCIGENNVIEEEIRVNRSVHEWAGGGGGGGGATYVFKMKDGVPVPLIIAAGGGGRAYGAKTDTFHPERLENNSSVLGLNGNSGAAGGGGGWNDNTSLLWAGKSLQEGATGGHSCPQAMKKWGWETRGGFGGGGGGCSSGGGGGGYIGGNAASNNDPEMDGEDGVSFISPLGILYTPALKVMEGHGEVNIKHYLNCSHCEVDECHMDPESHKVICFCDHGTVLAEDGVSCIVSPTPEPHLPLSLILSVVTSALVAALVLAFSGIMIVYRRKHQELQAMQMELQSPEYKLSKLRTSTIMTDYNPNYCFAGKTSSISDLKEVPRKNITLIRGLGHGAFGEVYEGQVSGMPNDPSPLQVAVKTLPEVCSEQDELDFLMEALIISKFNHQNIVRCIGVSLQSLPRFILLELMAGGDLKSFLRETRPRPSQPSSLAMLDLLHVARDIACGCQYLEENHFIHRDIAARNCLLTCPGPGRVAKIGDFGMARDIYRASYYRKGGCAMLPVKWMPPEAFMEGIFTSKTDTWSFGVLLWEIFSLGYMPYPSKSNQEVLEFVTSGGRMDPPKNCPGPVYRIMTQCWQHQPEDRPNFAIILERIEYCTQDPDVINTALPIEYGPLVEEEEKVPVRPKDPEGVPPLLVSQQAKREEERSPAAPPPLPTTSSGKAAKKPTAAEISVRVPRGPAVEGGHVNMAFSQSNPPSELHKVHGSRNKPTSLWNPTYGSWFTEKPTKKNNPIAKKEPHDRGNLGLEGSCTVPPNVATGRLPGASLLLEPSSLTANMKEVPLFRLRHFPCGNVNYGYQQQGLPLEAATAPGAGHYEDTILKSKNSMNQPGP

[10] = target: Hepatocyte growth factor receptor (Homo sapiens, UniProt P08581); experiment: Inhibition of wild type MET (unknown origin) assessed as incorporation of [gamma-33P]-ATP into substrate by radiometric assay
[11] = target: T4, Insulin-like growth factor 1 receptor; experiment: Inhibition of recombinant IGF1R (unknown origin) using Poly (Glu,Tyr) 4:1 as substrate assessed as incorporation of [gamma-33P]-ATP into substrate by radiometric assay
[12] = target: Serine/threonine-protein kinase PLK1 (Homo sapiens, UniProt P53350); experiment: Inhibition of recombinant PLK1 (unknown origin) using casein as substrate assessed as incorporation of [gamma-33P]-ATP into substrate by radiometric assay
[13] = target: Serine/threonine-protein kinase pim-1 (Homo sapiens, UniProt P11309); experiment: Inhibition of recombinant PIM1 (unknown origin) assessed as incorporation of [gamma-33P]-ATP into substrate by radiometric assay; outline: as §1
[14] = target: T8, NUAK family SNF1-like kinase 1 (Homo sapiens, UniProt O60285); experiment: Inhibition of recombinant ARK5 (unknown origin) assessed as incorporation of [gamma-33P]-ATP into substrate by radiometric assay; outline: as §1
T8 sequence (O60285 whole entry): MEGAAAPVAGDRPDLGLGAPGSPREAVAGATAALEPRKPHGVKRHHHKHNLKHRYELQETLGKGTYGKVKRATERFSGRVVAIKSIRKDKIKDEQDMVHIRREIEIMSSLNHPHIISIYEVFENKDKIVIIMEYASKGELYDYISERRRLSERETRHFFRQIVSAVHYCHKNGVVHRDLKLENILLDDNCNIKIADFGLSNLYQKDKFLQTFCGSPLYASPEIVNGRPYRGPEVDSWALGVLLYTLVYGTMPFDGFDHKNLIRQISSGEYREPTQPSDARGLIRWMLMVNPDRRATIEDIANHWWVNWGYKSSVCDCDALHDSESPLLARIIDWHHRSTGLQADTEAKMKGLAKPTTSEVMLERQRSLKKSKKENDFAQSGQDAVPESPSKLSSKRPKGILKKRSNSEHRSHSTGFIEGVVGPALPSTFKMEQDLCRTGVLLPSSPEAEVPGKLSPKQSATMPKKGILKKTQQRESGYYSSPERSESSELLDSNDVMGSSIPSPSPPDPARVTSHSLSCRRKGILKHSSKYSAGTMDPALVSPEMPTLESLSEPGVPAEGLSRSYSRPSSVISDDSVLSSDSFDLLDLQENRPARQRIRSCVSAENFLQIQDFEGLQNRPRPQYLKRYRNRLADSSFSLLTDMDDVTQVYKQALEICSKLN

[15] = target: T5, Proto-oncogene tyrosine-protein kinase Src; experiment: Inhibition of recombinant SRC (unknown origin) using casein as substrate assessed as incorporation of [gamma-33P]-ATP into substrate by radiometric assay
Aurora kinase B = Aurora kinase B (Homo sapiens, UniProt Q96GD4); experiment: Inhibition of recombinant aurora kinase B (unknown origin) using tetra(LRRWSLG) as substrate assessed as incorporation of [gamma-33P]-ATP into substrate by radiometric assay
Sequence of Aurora kinase B (Q96GD4 whole entry): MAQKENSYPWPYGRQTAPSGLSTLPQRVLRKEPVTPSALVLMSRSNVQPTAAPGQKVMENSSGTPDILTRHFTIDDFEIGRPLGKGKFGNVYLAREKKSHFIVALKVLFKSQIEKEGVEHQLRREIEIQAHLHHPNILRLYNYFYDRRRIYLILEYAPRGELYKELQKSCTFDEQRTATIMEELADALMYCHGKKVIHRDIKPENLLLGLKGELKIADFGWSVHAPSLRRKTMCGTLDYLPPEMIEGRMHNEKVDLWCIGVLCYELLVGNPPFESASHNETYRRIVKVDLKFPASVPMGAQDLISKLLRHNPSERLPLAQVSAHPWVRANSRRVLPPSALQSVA

[16] = target: T1, Vascular endothelial growth factor receptor 2; experiment: Inhibition of recombinant VEGFR2 (unknown origin) using poly(Glu,Tyr)4:1 as substrate assessed as incorporation of [gamma-33P]-ATP into substrate by radiometric assay; outline: as §1
[17] = target: Dual specificity mitogen-activated protein kinase kinase 1 (Homo sapiens, UniProt Q02750); experiment: Inhibition of wild type MEK1 (unknown origin) assessed as incorporation of [gamma-33P]-ATP into substrate by radiometric assay
[18] = target: Serine/threonine-protein kinase Nek6 (Homo sapiens, UniProt Q9HC98); experiment: Inhibition of recombinant NEK6 (unknown origin) assessed as incorporation of [gamma-33P]-ATP into substrate by radiometric assay; outline: as §1
[19] = target: RAC-alpha serine/threonine-protein kinase (Homo sapiens, UniProt P31749); experiment: Inhibition of recombinant AKT1 (unknown origin) using GSK3 (14 to 27) as substrate assessed as incorporation of [gamma-33P]-ATP into substrate by radiometric assay; outline: as §1
Sequence of RAC-alpha serine/threonine-protein kinase (P31749 whole entry): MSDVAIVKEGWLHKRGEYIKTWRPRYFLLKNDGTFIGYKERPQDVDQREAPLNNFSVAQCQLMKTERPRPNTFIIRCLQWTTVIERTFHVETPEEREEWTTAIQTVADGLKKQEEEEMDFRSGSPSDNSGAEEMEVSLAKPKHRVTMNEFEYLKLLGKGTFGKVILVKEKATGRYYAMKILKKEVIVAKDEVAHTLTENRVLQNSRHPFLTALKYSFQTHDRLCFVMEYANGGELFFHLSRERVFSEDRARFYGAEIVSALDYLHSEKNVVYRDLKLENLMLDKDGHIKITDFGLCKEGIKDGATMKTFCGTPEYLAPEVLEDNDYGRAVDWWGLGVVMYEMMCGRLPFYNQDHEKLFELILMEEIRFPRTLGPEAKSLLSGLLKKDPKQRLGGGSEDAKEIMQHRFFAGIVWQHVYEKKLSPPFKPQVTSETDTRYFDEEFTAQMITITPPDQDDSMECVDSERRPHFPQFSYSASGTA

Focal adhesion kinase 1 [20] = target: T2, Focal adhesion kinase 1; experiment: Inhibition of recombinant FAK (unknown origin) assessed as incorporation of [gamma-33P]-ATP into substrate by radiometric assay; outline: as §1
Target sequence in this assay (Q05397 whole entry): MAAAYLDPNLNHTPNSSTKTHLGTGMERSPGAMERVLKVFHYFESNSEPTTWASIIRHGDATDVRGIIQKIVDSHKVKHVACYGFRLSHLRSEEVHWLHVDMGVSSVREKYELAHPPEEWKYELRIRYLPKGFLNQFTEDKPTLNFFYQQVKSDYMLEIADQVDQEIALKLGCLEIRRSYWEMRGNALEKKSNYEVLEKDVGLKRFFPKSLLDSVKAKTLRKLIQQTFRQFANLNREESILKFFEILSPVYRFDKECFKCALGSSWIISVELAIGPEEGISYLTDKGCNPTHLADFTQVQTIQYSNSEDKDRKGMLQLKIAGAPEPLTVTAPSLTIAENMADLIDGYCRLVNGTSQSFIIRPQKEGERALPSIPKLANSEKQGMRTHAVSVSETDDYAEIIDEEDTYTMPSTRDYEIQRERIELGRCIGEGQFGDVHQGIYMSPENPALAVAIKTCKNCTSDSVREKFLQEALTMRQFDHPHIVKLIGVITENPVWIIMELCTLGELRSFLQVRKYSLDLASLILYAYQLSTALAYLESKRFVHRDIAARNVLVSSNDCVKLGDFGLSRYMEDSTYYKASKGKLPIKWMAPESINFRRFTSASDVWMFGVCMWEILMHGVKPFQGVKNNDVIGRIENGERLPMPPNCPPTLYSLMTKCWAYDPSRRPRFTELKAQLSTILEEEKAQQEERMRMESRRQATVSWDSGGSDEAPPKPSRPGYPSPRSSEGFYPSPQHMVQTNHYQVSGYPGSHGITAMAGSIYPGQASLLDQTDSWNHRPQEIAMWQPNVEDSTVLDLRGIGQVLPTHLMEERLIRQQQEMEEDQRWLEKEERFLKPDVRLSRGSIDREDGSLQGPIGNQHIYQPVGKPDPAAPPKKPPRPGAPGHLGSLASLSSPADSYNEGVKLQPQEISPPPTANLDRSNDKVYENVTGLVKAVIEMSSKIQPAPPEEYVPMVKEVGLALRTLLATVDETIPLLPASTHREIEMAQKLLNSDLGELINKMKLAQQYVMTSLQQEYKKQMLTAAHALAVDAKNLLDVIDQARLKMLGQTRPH

| Compound | inhibition [1] | inhibition (Focal adhesion kinase 1 [2]) | inhibition [3] | inhibition [4] | inhibition [5] | IC50 (L5178Y) | IC50 [6] | IC50 [7] | IC50 [8] | IC50 [9] | IC50 [10] | IC50 [11] | IC50 [12] | IC50 [13] | IC50 [14] | IC50 [15] | IC50 (Aurora kinase B) | IC50 [16] | IC50 [17] | IC50 [18] | also measured |
| --- | --- | --- | --- | --- | --- | --- | --- | --- | --- | --- | --- | --- | --- | --- | --- | --- | --- | --- | --- | --- | --- |
| CSCCCNC1=CC(=O)C(O)=C(C[C@]2(C)[C@@H](C)CC[C@@]3(C)C(C)=CCC[C@@H]23)C1=O | Active | Active | Active | Active | Active | 1.8 µM |  |  |  |  |  |  |  |  |  |  |  |  |  |  |  |
| COc1cc2nc(C)oc2c(C[C@]2(C)[C@@H](C)CC[C@@]3(C)C(C)=CCC[C@@H]23)c1O |  |  |  |  |  | > 10 µM | > 100 µM | > 100 µM | 14.7 µM | 3.38 µM | > 100 µM | 3.31 µM | > 100 µM | > 100 µM | > 100 µM | 19.7 µM | > 100 µM | 3.66 µM | > 100 µM | > 100 µM | IC50 [19]: > 100 µM; IC50 (Focal adhesion kinase 1 [20]): 7.78 µM |
| CC1=CCC[C@H]2[C@](C)(CC3=C(O)C(=O)C=C(NCCc4ccccc4)C3=O)[C@@H](C)CC[C@@]12C | Active | Active | Active | Active | Active | 1.1 µM |  |  |  |  |  |  |  |  |  |  |  |  |  |  |  |
| CC1=CCC[C@H]2[C@](C)(CC3=C(O)C(=O)C=C(NCCc4ccc(O)cc4)C3=O)[C@@H](C)CC[C@@]12C | Active | Active | Active | Active | Active | 1.7 µM |  |  |  |  |  |  |  |  |  |  |  |  |  |  |  |
| CC1=CCC[C@H]2[C@](C)(CC3=C(O)C(=O)C=C(NCCc4c[nH]c5ccccc45)C3=O)[C@@H](C)CC[C@@]12C | Active | Active | Active | Active | Active | 3.7 µM |  |  |  |  |  |  |  |  |  |  |  |  |  |  |  |
| CC1=CCC[C@H]2[C@](C)(Cc3c4oc(C)nc4cc4nc(C)oc34)[C@@H](C)CC[C@@]12C |  | Active | Active | Active |  | > 10 µM |  |  |  |  |  |  |  |  |  |  |  |  |  |  |  |
| COC(=O)c1cc(O)c(O)c(C[C@]2(C)[C@@H](C)CC[C@@]3(C)C(C)=CCC[C@@H]23)c1 |  |  |  |  |  | > 10 µM | > 100 µM | 14.7 µM | 13.1 µM | 2.19 µM | 3.12 µM | 11.8 µM | 21.7 µM | 20.3 µM | 29.4 µM | 8.62 µM | 3.89 µM | 4.81 µM | > 100 µM | 7.72 µM | IC50 [19]: 48.4 µM; IC50 (Focal adhesion kinase 1 [20]): 4.56 µM |
| CC1=CCC[C@H]2[C@](C)(CC3=C(O)C(=O)C=C(NCCC(C)C)C3=O)[C@@H](C)CC[C@@]12C |  |  |  |  |  | 1.3 µM | > 100 µM | 29.9 µM | > 100 µM | 0.97 µM | 40.3 µM | 1.94 µM | 100 µM | 62.6 µM | > 100 µM | 2.2 µM | 61 µM | 2.22 µM | > 100 µM | 90.8 µM | IC50 [19]: 73.2 µM; IC50 (Focal adhesion kinase 1 [20]): 3.03 µM |
